Assay results: ChEMBL document CHEMBL4342410, “Design and Discovery of N-(3-(2-(2-Hydroxyethoxy)-6-morpholinopyridin-4-yl)-4-methylphenyl)-2-(trifluoromethyl)isonicotinamide, a Selective, Efficacious, and Well-Tolerated RAF Inhibitor Targeting RAS Mutant Cancers: The Path to the Clinic” (J Med Chem, 2020)

Legend:
Calu-6 [1] = assay: Antiproliferative activity against human Calu6 cells harboring KRAS Q61K mutant assessed as reduction in cell viability after 72 hrs by CellTiter-Glo assay; type: functional, cell-based; conditions: Calu-6, 72 h
[2] = tested on: RAF proto-oncogene serine/threonine-protein kinase (Homo sapiens), P04049 [Y340E,Y341E]; assay: Binding affinity to CRAF Y340E/Y341E mutant (unknown origin) assessed as dissociation half life by rapid dilution method
Method in brief: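 Full-length CRAF carrying activating Y340E/Y341E was used in a kinase activity assay. Dissociation was measured by the rapid dilution method, and recovery of enzyme activity was followed over 6 hours of incubation. The dissociation half-life was derived from that recovery.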

[3] = target: RAF proto-oncogene serine/threonine-protein kinase (Homo sapiens, UniProt P04049); assay: Binding affinity to wild-type human partial length CRAF (I330 to T640 residues) expressed in bacterial expression system at 1 uM by Kinomescan method relative to control
[4] = target: Epithelial discoidin domain-containing receptor 1 (Homo sapiens) (UniProt Q08345); assay: Binding affinity to wild-type human partial length DDR1 (R565 to V876 residues) expressed in bacterial expression system at 1 uM by Kinomescan method relative to control
Epithelial discoidin domain-containing receptor 1 (Homo sapiens), sequence (Q08345 whole entry, the tested form may be a part): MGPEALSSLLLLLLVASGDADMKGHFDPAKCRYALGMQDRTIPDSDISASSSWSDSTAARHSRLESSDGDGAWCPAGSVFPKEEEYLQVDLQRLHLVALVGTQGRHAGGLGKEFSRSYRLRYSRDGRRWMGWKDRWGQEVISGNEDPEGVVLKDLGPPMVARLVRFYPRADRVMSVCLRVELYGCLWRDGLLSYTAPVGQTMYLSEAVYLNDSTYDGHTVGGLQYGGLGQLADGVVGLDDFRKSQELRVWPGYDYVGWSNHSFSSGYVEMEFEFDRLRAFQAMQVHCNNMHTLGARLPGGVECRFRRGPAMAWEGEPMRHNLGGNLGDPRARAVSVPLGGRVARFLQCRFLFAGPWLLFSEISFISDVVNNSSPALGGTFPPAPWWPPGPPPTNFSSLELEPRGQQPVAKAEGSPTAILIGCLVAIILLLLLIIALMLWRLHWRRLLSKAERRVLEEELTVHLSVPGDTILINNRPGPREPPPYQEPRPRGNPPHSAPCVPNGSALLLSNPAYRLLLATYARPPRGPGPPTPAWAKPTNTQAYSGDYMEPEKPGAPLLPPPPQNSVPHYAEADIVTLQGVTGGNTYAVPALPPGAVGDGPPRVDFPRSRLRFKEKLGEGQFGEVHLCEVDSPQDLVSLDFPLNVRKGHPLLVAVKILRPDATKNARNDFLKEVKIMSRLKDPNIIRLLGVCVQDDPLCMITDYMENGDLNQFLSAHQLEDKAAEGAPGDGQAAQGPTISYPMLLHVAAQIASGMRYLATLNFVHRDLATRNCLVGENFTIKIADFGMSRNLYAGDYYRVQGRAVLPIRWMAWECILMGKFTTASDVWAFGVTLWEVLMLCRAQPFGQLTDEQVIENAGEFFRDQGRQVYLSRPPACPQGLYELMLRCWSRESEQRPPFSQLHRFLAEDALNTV
Method in brief: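 KINOMEscan competition binding panel of about 456 kinases, compound tested at 1 μM. Activity is given as % of control = [(test signal − positive control signal)/(negative control signal − positive control signal)] × 100.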

[5] = target: Serine/threonine-protein kinase B-raf (Homo sapiens, UniProt P15056); assay: Binding affinity to wild-type human partial length BRAF (S429 to E741 residues) expressed in mammalian expression system by Kinomescan method
Serine/threonine-protein kinase B-raf, sequence (P15056 whole entry, the tested form may be a part): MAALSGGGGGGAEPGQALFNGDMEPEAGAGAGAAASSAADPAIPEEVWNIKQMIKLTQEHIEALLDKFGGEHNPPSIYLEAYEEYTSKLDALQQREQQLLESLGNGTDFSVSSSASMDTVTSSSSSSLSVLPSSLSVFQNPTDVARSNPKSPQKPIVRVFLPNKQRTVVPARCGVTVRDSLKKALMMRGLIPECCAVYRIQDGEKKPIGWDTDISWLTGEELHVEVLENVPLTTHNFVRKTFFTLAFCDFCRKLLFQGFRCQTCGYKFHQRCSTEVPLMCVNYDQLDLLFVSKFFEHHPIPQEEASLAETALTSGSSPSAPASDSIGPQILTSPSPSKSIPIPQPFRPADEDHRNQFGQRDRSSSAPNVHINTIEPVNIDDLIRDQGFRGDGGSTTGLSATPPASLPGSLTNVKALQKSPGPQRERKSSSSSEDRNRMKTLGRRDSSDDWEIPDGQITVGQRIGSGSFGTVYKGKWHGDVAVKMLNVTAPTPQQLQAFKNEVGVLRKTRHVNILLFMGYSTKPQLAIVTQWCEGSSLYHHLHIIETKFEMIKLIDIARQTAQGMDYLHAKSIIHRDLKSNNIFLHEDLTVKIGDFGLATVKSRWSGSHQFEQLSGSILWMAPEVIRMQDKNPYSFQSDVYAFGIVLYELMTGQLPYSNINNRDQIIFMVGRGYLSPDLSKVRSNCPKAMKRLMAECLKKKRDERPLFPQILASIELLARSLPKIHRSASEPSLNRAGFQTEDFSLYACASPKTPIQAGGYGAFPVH

[6] = Cmax in rat at 4 mg/kg, po; type: ADME, organism-based; set-up: dose 4 mg/kg, route oral; conditions: in vivo
[7] = AUC (infinity) in dog at 0.4 mg/kg, po; type: ADME, organism-based, Canis lupus familiaris; set-up: dose 0.4 mg/kg, time infinity, route oral; conditions: in vivo
[8] = Clearance in mouse at 2 mg/kg, iv or 4 mg/kg, po; type: ADME, organism-based; conditions: in vivo
[9] = Clearance in rat at 2 mg/kg, iv or 4 mg/kg, po; type: ADME, organism-based; conditions: in vivo
[10] = Oral bioavailability in mouse at 4 mg/kg; type: ADME, organism-based; conditions: in vivo
[11] = Oral bioavailability in rat at 4 mg/kg; type: ADME, organism-based; conditions: in vivo
Rattus norvegicus = assay: In vivo inhibition of CRAF in nude rat xenografted with human Calu6 cells harboring KRAS Q61K mutant assessed as reduction in tumor MEK phosphorylation at 150 mg/kg, po administered as single dose measured after 24 hrs by sandwich ELISA relative to control; type: functional; conditions: Calu-6, po
Method in brief: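 Calu-6 (KRAS Q61K) xenograft-bearing nude rats were given a single oral dose of 15, 35, 75 or 150 mg/kg. Tumor and blood were sampled at 1, 4, 7, 24 and 48 h post-dose. Tumor pMEK was quantified by MSD immunoassay and expressed as percent pMEK. Free plasma exposure was determined in parallel.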

Calu-6 [12] = assay: Antitumor activity against human Calu6 cells harboring KRAS Q61K mutant xenografted in po dosed nude rat assessed as increase in tumor regression administered daily for 18 days starting from day 13 post tumor implantation and measured on day 31; type: functional, organism-based
Method in brief: (§1)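 Nude rats bearing Calu-6 (KRAS Q61K) human NSCLC xenografts received vehicle or drug p.o. daily at 15, 35, 75 or 150 mg/kg. Dosing began 13 days after tumor implantation and ran to day 31, i.e. 18 days of treatment. Tumor volumes were read out as %T/C or % regression versus vehicle on day 31. Body weight was also tracked.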

Calu-6 [13] = assay: Antitumor activity against human Calu6 cells harboring KRAS Q61K mutant xenografted in nude rat assessed as tumor growth at 35 mg/kg, po administered daily for 18 days starting from day 13 post tumor implantation and measured on day 31 relative to control; type: functional; method in brief: as §1
Calu-6 [14] = assay: Antitumor activity against human Calu6 cells harboring KRAS Q61K mutant xenografted in nude rat assessed as tumor regression at 150 mg/kg, po administered daily for 18 days starting from day 13 post tumor implantation and measured on day 31 relative to control; type: functional; method in brief: as §1
[15] = Toxicity in human Calu6 cells harboring KRAS Q61K mutant xenografted nude rat assessed as change in body weight at 15 to 150 mg/kg, po administered daily for 18 days starting from day 13 post tumor implantation and measured during compound dosing; type: organism-based; conditions: in vivo, 432 h
Method in brief: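 Nude rats bearing Calu-6 (KRAS Q61K) NSCLC xenografts were dosed orally once daily with vehicle or 15, 35, 75 or 150 mg/kg. Dosing ran from day 13 after implantation until day 31. Body weight was tracked and expressed as percent change from initial for each treatment group versus the vehicle control.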

[16] = Toxicity in human Calu6 cells harboring KRAS Q61K mutant xenografted nude rat assessed as mortality at 15 to 150 mg/kg, po administered daily for 18 days starting from day 13 post tumor implantation and measured during compound dosing; type: organism-based; conditions: in vivo, 432 h
Method in brief: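 Nude rats bearing Calu-6 (KRAS Q61K) NSCLC xenografts were dosed orally once daily with vehicle or 15, 35, 75 or 150 mg/kg. Dosing ran from day 13 post-implant to day 31. Rats were monitored for mortality and signs of toxicity over the treatment period, alongside body weight.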

[17] = AUC (0 to 24 hrs) in nude rat xenografted with human Calu6 cells harboring KRAS Q61K mutant at 15 mg/kg, po administered daily for 18 days starting from day 13 post tumor implantation and measured on day 31; type: ADME, organism-based; set-up: dose 15 mg/kg, time < 24 hr, route oral; conditions: in vivo
Method in brief: (§2)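 Nude rats carrying Calu-6 (KRAS Q61K) NSCLC xenografts were dosed p.o. once daily at 15, 35, 75 or 150 mg/kg from day 13 to day 31 after implant. Plasma was collected after the last dose and drug concentration was measured. AUC and Cmax were calculated per dose on day 31.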

[18] = Cmax in nude rat xenografted with human Calu6 cells harboring KRAS Q61K mutant at 15 mg/kg, po administered daily for 18 days starting from day 13 post tumor implantation and measured on day 31; type: ADME, organism-based; set-up: dose 15 mg/kg, route oral; conditions: in vivo; method in brief: as §2
[19] = AUC (0 to 24 hrs) in nude rat xenografted with human Calu6 cells harboring KRAS Q61K mutant at 35 mg/kg, po administered daily for 18 days starting from day 13 post tumor implantation and measured on day 31; type: ADME, organism-based; set-up: dose 35 mg/kg, time < 24 hr, route oral; conditions: in vivo; method in brief: as §2
[20] = Cmax in nude rat xenografted with human Calu6 cells harboring KRAS Q61K mutant at 35 mg/kg, po administered daily for 18 days starting from day 13 post tumor implantation and measured on day 31; type: ADME, organism-based; set-up: dose 35 mg/kg, route oral; conditions: in vivo; method in brief: as §2
[21] = Tmax in nude rat xenografted with human Calu6 cells harboring KRAS Q61K mutant at 75 mg/kg, po administered daily for 18 days starting from day 13 post tumor implantation and measured on day 31; type: ADME, organism-based; conditions: in vivo
Method in brief: (§3)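 Calu-6 xenograft nude rats were dosed orally once daily at 15, 35, 75 or 150 mg/kg from day 13 after implantation to day 31. Plasma was collected after the last dose on day 31, drug concentrations were measured, and PK parameters including AUC were calculated for each dose.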

[22] = Cmax in nude rat xenografted with human Calu6 cells harboring KRAS Q61K mutant at 150 mg/kg, po administered daily for 18 days starting from day 13 post tumor implantation and measured on day 31; type: ADME, organism-based; set-up: dose 150 mg/kg, route oral; conditions: in vivo; method in brief: as §2
[23] = Time of last measurable concentration in nude rat xenografted with human Calu6 cells harboring KRAS Q61K mutant at 150 mg/kg, po administered daily for 18 days starting from day 13 post tumor implantation and measured on day 31; type: ADME, organism-based; conditions: in vivo, 432 h; method in brief: as §3
[24] = Dissociation constant, pKa of the compound; type: physicochemical
[25] = Protein binding in human plasma; type: ADME, cell-free; conditions: read-out: PPB (converted)

Cc1ccc(NC(=O)c2ccnc(C(F)(F)F)c2)cc1-c1cc(OCCO)nc(N2CCOCC2)c1 [NAPORAFENIB]
EC50 (Calu-6 [1]): 280 to 470 nM | T1/2 [2]: > 6.5 h | Activity [3]: > 98% | Activity [4]: > 99% | Kd [5]: 1.3 nM | Cmax [6]: 500 nM | AUC(0-inf) [7]: 3.1 µM·h | clearance [8]: 19 mL/min/kg | clearance [9]: 31 mL/min/kg | bioavailability [10]: 65% | bioavailability [11]: 38% | inhibition in vivo at 150 mg/kg (Rattus norvegicus): 70% | Activity (Calu-6 [12]): Dose-dependent effect | T/C (Calu-6 [13]): 9% | Activity (Calu-6 [14]): 56% | Activity [15]: Non-Toxic | Activity [16]: Non-Toxic | AUC at 24 h [17]: 7.91 µM·h | Cmax [18]: 878 nM | AUC at 24 h [19]: 25.2 µM·h | Cmax [20]: 2350 nM | Tmax [21]: 2 h | Cmax [22]: 12700 nM | Tlast [23]: 24 h | pKa [24]: 3.86 | fraction unbound [25]: 0.02
